Rows were chosen to be rich in hits. Some 12% of all compounds tested hit in one or more screens of this group.
WT yeast gro inh = growth inhibition of WT yeast, mitochondrial fusion screen; mitochondrial fusion phenotypic screen, WT strain; inhibition, % at 10 µM; 190,000 tested, 2.1% active; AID 1362; in the data active = inhibition above about 58%; tested in S. cerevisiae
Diaphorase act = activates diaphorase or chemically reduces, flagging diaphorase assay artifacts | Diaphorase/resazurin coupled assay, resorufin fluorescence, 16 min; active compounds read high; 1 = vehicle wells, 0 = NADH-free wells | activation factor at 20 µM | 190,000 tested, 0.005% active | AID 1229;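 active = diaphorase activity raised at least twofold by the compound at 20 µM; inactive = activation factor below 2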
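Test system: Clostridium kluyveri diaphorase, purified enzyme. Buffer or medium: 50 mM HEPES pH 7.4 buffer plus MgCl2 and Tween 20. Also added: 0.114 mM NADH and 0.1 mM resazurin, final amounts. Dosing: compound 20 µM once, DMSO 1%. Schedule: 16 min enzyme reaction, ambient temperature. Detection: fluorescence of resorufin, 544 nm excitation, 590 nm emission.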
KCC2 mod = modulators of human KCC2 chloride dependent transport; Q9H2X9; KCC2 cells, thallium flux FluoZin-2 fluorescence; B-score of Tl+ flux slope (higher = more flux/activation; lower = inhibition) at 10 µM; 190,000 tested, 2.2% active; AID 1456;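 active = thallium flux slope and its plate-corrected score both differing from the plate sample mean at a set confidence after two filtering rounds, in either direction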;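 note: slope of fluorescence scaled to starting intensity during 10 to 20 s after thallium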
Target sequence (Q9H2X9 whole entry, looked up): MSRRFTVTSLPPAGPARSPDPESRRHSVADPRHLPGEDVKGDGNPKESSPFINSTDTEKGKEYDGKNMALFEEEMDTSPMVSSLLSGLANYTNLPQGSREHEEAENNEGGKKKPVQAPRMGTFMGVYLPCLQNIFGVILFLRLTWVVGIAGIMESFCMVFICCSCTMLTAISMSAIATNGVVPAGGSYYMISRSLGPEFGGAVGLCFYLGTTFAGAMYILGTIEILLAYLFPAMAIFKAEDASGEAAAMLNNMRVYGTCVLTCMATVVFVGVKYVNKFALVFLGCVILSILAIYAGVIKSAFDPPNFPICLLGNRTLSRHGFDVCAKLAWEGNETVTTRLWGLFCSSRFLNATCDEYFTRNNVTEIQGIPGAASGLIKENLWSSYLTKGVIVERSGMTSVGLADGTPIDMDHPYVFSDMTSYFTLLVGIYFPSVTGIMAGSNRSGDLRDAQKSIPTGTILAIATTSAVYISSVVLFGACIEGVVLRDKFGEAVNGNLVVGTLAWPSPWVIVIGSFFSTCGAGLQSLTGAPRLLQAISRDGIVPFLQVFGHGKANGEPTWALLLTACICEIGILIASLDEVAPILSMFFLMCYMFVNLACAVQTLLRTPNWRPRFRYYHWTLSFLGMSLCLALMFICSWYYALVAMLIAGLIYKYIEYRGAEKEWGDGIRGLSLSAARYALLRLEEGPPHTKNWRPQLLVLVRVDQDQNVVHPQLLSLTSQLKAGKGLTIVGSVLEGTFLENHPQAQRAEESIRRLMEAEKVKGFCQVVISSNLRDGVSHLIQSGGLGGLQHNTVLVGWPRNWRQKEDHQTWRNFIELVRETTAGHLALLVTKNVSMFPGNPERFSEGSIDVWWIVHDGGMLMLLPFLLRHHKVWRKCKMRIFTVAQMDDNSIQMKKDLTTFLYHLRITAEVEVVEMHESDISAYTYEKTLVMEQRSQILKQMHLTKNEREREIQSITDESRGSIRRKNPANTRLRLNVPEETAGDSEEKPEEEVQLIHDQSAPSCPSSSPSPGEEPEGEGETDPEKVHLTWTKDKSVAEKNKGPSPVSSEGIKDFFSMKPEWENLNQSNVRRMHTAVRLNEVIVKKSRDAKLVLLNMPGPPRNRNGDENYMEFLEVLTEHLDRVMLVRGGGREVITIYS
Diaph inh CS = counter-screen for diaphorase-based assays: diaphorase inhibitors and chemical oxidizers; diaphorase resazurin-to-resorufin fluorescence, NADH, 16 min; bacterial (C. kluyveri) enzyme, not human; inhibition, % at 20 µM; 190,000 tested, 0.69% active; AID 1217;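 active = primary screen inhibition at 20 µM above a set limit, cut at about 50% in these data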
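material = Clostridium kluyveri diaphorase enzyme | amount = 0.14 U/mL diaphorase, enzyme working solution | schedule = incubation 16 min, room temperature | detection = fluorescence of resorufin formed from resazurin, Ex 544/Em 590 nm | benchmarks = positive control minus NADH, DMSO neutral control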
L major viab = inhibitors of Leishmania major promastigote growth; AID 1063; 200,000 tested, 9% active; Leishmania major promastigotes, resazurin fluorescence viability; inhibition, % at 10 µM; in the data active = inhibition above about 50%;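 note: promastigotes grown with compound for 44 hours at 28 °C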
ROMK primary = modulators of human ROMK potassium channel; P48048; Tet-inducible ROMK, thallium flux fluorescence; actives lie on both sides; B-score at 10 µM; 130,000 tested, 2% active;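 active = signal ratio slope over the read window, or its plate-corrected B-score, at least 3 SD from the plate mean, either direction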;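 note: B-score of the F/F0 ratio slope over 7 to 12 s after thallium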
Lmaj promast 1uM = blocks Leishmania major promastigote growth at 1 uM, repeat screen | AID 1258 | 1,100 tested, 13% active | inhibition, % at 1 µM | shares compounds with L major viab | L. major promastigote growth, resazurin fluorescence, 48 h;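 active = inhibition above about 50% in both repeat tests, limit read from the data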
Large screens that a line does not name were inactive (follow-up assays come after a bar, where shown).

Cc1cc2ccccc2c(=O)n1CC(=O)N(C)c1ccc(F)cc1	none
Cc1ccc(S(=O)(=O)CCC#N)cc1	none (no result: WT yeast gro inh, Diaphorase act, Diaph inh CS, L major viab, ROMK primary)
Cc1ccccc1C(=O)N1CCN(c2ccc([N+](=O)[O-])c(NCc3ccco3)c2)CC1	none
O=c1oc2ccccc2c(N2CCOCC2)c1[N+](=O)[O-]	none (no result: KCC2 mod)
CC(C)(C)[C@]1(O)CCN2C[C@H]3c4ccccc4CCc4cccc(c43)[C@@H]2C1	L major viab 57.2 (no result: ROMK primary) | Lmaj promast 1uM inactive
Cc1ccc(NC(=S)NCc2cccs2)c(C)c1	none (no result: KCC2 mod)
CCN(CC)S(=O)(=O)c1ccc(N2CCOCC2)c(NC(=O)c2c3c(nc4ccccc24)CCC3)c1	none (no result: ROMK primary)
O=C(NNC(=O)c1cccs1)c1ccco1	none
Cc1cc(-c2ccccc2)cc(-c2ccccc2)[n+]1C	L major viab 58.8 | Lmaj promast 1uM inactive
CCN(CC)c1ccc(/C=N/NC(=O)c2cccc(N3CCCC3=O)c2)cc1	none (no result: KCC2 mod)
Cc1cccc(C)c1NC(=O)NC1(C(=O)NCCN2CCOCC2)CCCCC1	none (no result: ROMK primary)
FC(F)(F)c1ccc(C2NCCc3sccc32)cc1 (centres undefined)	L major viab 93.4 | Lmaj promast 1uM inactive
CCn1cc(C(=O)N[C@H](C)c2ccccc2)c(=O)c2cc(F)c(N3CCN(C)CC3)cc21	L major viab 85.4 | Lmaj promast 1uM inactive
CCN(CC)c1ccc(NC(=O)c2ccc(Br)o2)c(C)c1	L major viab 57 (no result: ROMK primary) | Lmaj promast 1uM inactive
Cn1cc(CN2CCC(CO)CC2)c(-c2ccc(Oc3ccccc3)cc2)n1	L major viab 96.5 (no result: ROMK primary) | Lmaj promast 1uM 75.4
CCOC(=O)c1oc2ccc(CNC(C)(C)C)c(Cl)c2c1C	L major viab 99.0 | Lmaj promast 1uM inactive
Cc1cc(Nc2ncc(Cl)cc2Cl)n(-c2ccccc2)n1	none
O=C1CC(c2ccc(Br)cc2)NC(c2ccc(Br)cc2)C1c1ccccc1 (centres undefined)	L major viab 89.7 (no result: ROMK primary) | Lmaj promast 1uM inactive
NC(=O)N/N=C/c1ccc(N2CCOCC2)s1	L major viab 60 | Lmaj promast 1uM inactive
COc1ccccc1NC(=O)N1CCN(Cc2ccc3c(c2)OCO3)CC1	none (no result: WT yeast gro inh, Diaphorase act, Diaph inh CS, L major viab, ROMK primary)
Cc1ccc(C2C(/C=C3/SC(=S)NC3=O)=C(c3cccs3)Oc3ccccc32)cc1 (centres undefined)	none
COc1ccc2c3c(cccc13)NN=C2C	L major viab 101 (no result: WT yeast gro inh, Diaphorase act, Diaph inh CS) | Lmaj promast 1uM 98
CC(=O)Oc1cc2c(cc1Cl)C1(CC(c3ccccc3Cl)O2)CC(C)(C)NC(=S)N1 (centres undefined)	WT yeast gro inh 62.9, L major viab 97.8 (no result: ROMK primary) | Lmaj promast 1uM inactive
Cc1noc(C)c1S(=O)(=O)NCCCN1CCN(Cc2ccccc2)CC1	L major viab 92 | Lmaj promast 1uM inactive
Cc1cc(C)n(-c2nc3ccccc3c(=O)n2OCC(=O)OCc2ccccc2)n1	L major viab 92 | Lmaj promast 1uM inactive
CCN(C(=O)c1ccc(C(C)(C)C)cc1)c1nnc(Cn2nnc3ccccc32)s1	L major viab 54.2 | Lmaj promast 1uM inactive
Cc1ccc(C(=O)NC(=C(Cl)Cl)S(=O)(=O)c2ccccc2)cc1	L major viab 72.3 | Lmaj promast 1uM inactive
CCOC(=O)c1cnc2ccc(C)cc2c1Sc1ccc(F)cc1	L major viab 70 | Lmaj promast 1uM inactive
COc1ccc(-c2csc(NC(=O)c3ccccc3NS(=O)(=O)c3ccc(C)cc3)n2)cc1	none (no result: ROMK primary)
COc1cccc(/C=N/n2c(SC)nnc2-c2ccccc2)c1OC	L major viab 84 (no result: KCC2 mod, ROMK primary) | Lmaj promast 1uM inactive
CCCCCCC1CC(CSC(=N)N)OC1=O (centres undefined)	L major viab 100 (no result: KCC2 mod) | Lmaj promast 1uM inactive
CCOC(=O)C1=NN(c2ccccc2)C2(S1)SC(C(C)=O)=C(C)N2c1ccccc1 (centres undefined)	WT yeast gro inh 71.5, L major viab 61.4 (no result: KCC2 mod, ROMK primary) | Lmaj promast 1uM inactive
COc1ccc(CCN=C(NS(=O)(=O)c2ccccc2)c2ccccc2)cc1OC	none
Cc1c(S(=O)(=O)c2ccccn2)c(N)n(Cc2cccc(Cl)c2)c1C	none (no result: WT yeast gro inh, Diaphorase act, Diaph inh CS, L major viab)
COc1cc(C(=O)OCC(=O)Nc2cc(C)on2)c([N+](=O)[O-])cc1OC	none
CC(C)(C)C1CCc2sc(-c3nnc(CCl)o3)cc2C1 (centres undefined)	WT yeast gro inh 68.3, L major viab 90.5 | Lmaj promast 1uM inactive
Cc1c2ccccc2nc2c(F)c(NC(C)C)c(F)c(F)c12	L major viab 50 (no result: ROMK primary) | Lmaj promast 1uM inactive
Cc1cc(OCC(=O)Nn2cnnc2)ccc1Br	none (no result: ROMK primary)
COc1cc(OC)cc(C(=O)NNC(=O)CCc2ccccc2)c1	none
COc1cccc(NC(=O)Cn2c(=O)n(-c3ccccc3)c(=O)c3sccc32)c1	none
CCOC(=O)CSCC(=O)N1N=C(c2cccs2)CC1c1ccc(F)cc1 (centres undefined)	none (no result: ROMK primary)
CC(C)Oc1cccc(C(=O)NC(=S)Nc2cccc(C(F)(F)F)c2)c1	none
CCOC(=O)N1CCC(NC(=O)c2ccccc2C(=O)O)CC1	none (no result: WT yeast gro inh, Diaphorase act, Diaph inh CS, L major viab)
Cc1ccc(N(CC(=O)NC(C)(C)C)C(=O)CS(=O)CC(=O)Nc2ccc(F)cc2)cc1 (centres undefined)	none
CCN(CC)CC(=O)Nc1ccc2c(c1)N(C(=O)CN(CC)CC)c1ccccc1CC2	L major viab 99 (no result: KCC2 mod) | Lmaj promast 1uM inactive
N=c1c(-c2nc3ccccc3[nH]2)cc(C(=O)c2cccs2)nn1-c1ccc(Cl)cc1	L major viab 91.4 (no result: WT yeast gro inh, Diaphorase act, Diaph inh CS, ROMK primary) | Lmaj promast 1uM inactive
CCC(=O)NCCCOc1ccccc1	none (no result: WT yeast gro inh, ROMK primary)
CCOC(=O)C1=C(O)/C(=C\c2ccc(CNC(=O)C(=O)Nc3ccc(C)c(C)c3)o2)N=C1C	none
CCOc1ccccc1NC(=O)C(=O)N/N=C/c1cc(Br)ccc1O	L major viab 100 | Lmaj promast 1uM inactive
COc1ccc(N2C(=O)CC(NNc3nc4ccccc4s3)C2=O)cc1 (centres undefined)	none (no result: WT yeast gro inh, Diaphorase act, Diaph inh CS, L major viab, ROMK primary)
O=C(C[n+]1cccc2ccccc21)c1ccccc1	none
O=C(CCCN1C(=O)c2ccccc2C1=O)Nc1cccc(S(=O)(=O)NC2=NCCC2)c1	none
C=CCOc1ccc2ccccc2c1/C=N/O	L major viab 51 | Lmaj promast 1uM inactive
O=Cc1ccc(Oc2cc(-c3ccccc3)nc(-c3ccccc3)n2)cc1	L major viab 57.5 | Lmaj promast 1uM inactive
CCN1CCc2c(sc(NC(=S)NC(=O)c3ccco3)c2C(N)=O)C1	none (no result: WT yeast gro inh, Diaphorase act, Diaph inh CS, L major viab)
O=C(N/N=C/c1cc2c(cc1Br)OCO2)c1cccnc1	none
O=C(CCC(=O)OCc1ccc(C(=O)Oc2ccccc2)cc1)Nc1cccc2ccccc12	none (no result: ROMK primary)
COC(=O)CSc1nn(-c2ccc(F)cc2)c(=S)s1	none (no result: KCC2 mod)
COc1ccccc1C(=O)N/N=C/c1ccc(Cl)s1	none
CCOP(=O)(c1ccccc1)c1nc(-c2ccccc2C)oc1N1CCCCC1 (centres undefined)	L major viab 50 (no result: KCC2 mod) | Lmaj promast 1uM inactive
Cn1cc(Br)c(C(=O)n2cc(Br)cn2)n1	none
NCCCC[C@H](N)c1nnc([C@H](CCC(=O)O)NC(=O)C2CCNCC2)o1	none (no result: ROMK primary)
COCCn1c(-c2ccc(Cl)cc2)cnc1SCC(=O)NCc1cccs1	none
Cc1c(=O)n(OCc2ccccc2F)c2ccccc2[n+]1[O-]	L major viab 73 (no result: KCC2 mod, ROMK primary) | Lmaj promast 1uM inactive
